{"data": "Published values gathered from unrelated publications", "target": "Ephrin type-B receptor 6 (EPHB6, Homo sapiens, UniProt O15197)", "One construct used (O15197 32-1021)": "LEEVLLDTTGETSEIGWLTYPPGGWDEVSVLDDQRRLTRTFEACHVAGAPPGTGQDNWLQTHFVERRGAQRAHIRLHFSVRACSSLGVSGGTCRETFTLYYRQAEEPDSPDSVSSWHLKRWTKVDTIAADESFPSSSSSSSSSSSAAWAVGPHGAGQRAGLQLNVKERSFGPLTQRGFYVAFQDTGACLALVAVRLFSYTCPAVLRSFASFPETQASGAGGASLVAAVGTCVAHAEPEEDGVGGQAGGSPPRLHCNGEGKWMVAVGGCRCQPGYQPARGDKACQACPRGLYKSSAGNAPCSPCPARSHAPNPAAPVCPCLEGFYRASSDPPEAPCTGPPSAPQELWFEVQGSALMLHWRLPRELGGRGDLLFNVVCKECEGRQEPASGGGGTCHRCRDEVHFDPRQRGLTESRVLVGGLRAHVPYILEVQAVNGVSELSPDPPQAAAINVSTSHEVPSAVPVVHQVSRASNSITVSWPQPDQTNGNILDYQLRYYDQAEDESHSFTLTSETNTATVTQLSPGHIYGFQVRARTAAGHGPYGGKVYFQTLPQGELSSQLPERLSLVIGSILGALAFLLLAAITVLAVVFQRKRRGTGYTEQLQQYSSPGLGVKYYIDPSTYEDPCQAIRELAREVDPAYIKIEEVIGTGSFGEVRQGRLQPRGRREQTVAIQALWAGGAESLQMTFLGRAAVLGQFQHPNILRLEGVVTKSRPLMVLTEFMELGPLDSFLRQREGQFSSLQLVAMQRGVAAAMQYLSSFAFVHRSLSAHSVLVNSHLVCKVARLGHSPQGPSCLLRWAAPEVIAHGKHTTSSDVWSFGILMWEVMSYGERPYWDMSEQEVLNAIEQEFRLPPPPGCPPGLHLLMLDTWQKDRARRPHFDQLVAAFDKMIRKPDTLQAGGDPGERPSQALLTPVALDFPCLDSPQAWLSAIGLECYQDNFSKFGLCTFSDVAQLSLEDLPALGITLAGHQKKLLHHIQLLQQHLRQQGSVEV"}
{"Compound": "O=C(Nc1cccnn1)N1CCC(=Cc2cccc(Oc3ccc(C(F)(F)F)cn3)c2)CC1", "effect on": "cell-free assay", "method": "competition with immobilised ligand", "concentration": "1 µM", "remaining binding [%]": 100}
{"Compound": "c1cncc(-c2cccc(Nc3nccc(NC4CCCCC4)n3)c2)c1", "effect on": "binding", "method": "competition with immobilised ligand", "concentration": "10 µM", "remaining binding [%]": 1.6}
{"Compound": "CCN1CCN(Cc2ccc(C(=O)Nc3ccc(C)c(Oc4ccc5c(c4)CC(=O)N5)c3)cc2C(F)(F)F)CC1", "effect on": "binding", "method": "competition with immobilised ligand", "concentration": "1 µM", "remaining binding [%]": 91}
{"Compound": "O=C(c1ccc(Nc2ncc(Cl)c(-c3cc4ccccc4s3)n2)cc1)N1CCC(N2CCCC2)CC1", "effect on": "binding", "method": "competition with immobilised ligand", "concentration": "1 µM", "remaining binding [%]": 3.9}
{"Compound": "C[C@@]1(Cc2ccc(C#N)cc2)C(=O)N(c2cc(Cl)cc(Cl)c2)c2ncc(C(=O)NC3(c4nc(C5CCC5)no4)CC3)n21", "effect on": "cell-free assay", "method": "competition with immobilised ligand", "concentration": "1 µM", "remaining binding [%]": 100}
{"Compound": "O=C(NCC1CCOCC1)c1n[nH]cc1NC(=O)c1c(F)cccc1F", "effect on": "binding", "method": "competition with immobilised ligand", "concentration": "1 µM", "remaining binding [%]": 91}
{"Compound": "c1cnn2ncc(-c3ccnc(N4CCC45COC5)n3)c2c1", "effect on": "binding", "concentration": "1 µM", "remaining binding [%]": 63}
{"Compound": "Cc1cnc(Nc2ccc(C(=O)N3CCC(N4CCCC4)CC3)cc2)nc1-c1cc2ccccc2s1", "effect on": "binding", "method": "competition with immobilised ligand", "concentration": "1 µM", "remaining binding [%]": 3.3}
{"Compound": "FC(F)(F)Oc1cccc(-c2cnc3ccc(-c4ccncc4)nn23)c1", "effect on": "cell-free assay", "method": "competition with immobilised ligand", "concentration": "5 µM", "remaining binding [%]": 9.3}
{"Compound": "F[C@@H]1CCN(c2nccc(-c3cnn4ncccc34)n2)C1", "effect on": "binding", "concentration": "1 µM", "remaining binding [%]": 100}
{"Compound": "CNC(=O)[C@@H]1CC[C@@H](n2c(-c3ccc4cnccc4c3)nc3ccc(C(=O)NCc4cccc(C(N)=O)c4)cc32)C1", "effect on": "binding", "method": "competition with immobilised ligand", "concentration": "1 µM", "remaining binding [%]": 100}
{"Compound": "Cc1nc(N2CC[C@@H](O)C2)ncc1-c1cc(C(F)(F)F)cc2[nH]ncc12", "effect on": "binding", "method": "competition with immobilised ligand", "concentration": "1 µM", "remaining binding [%]": 36}
{"Compound": "N[C@H]1CCN(c2nccc(-c3cnn4ncccc34)n2)C1", "effect on": "binding", "concentration": "1 µM", "remaining binding [%]": 56}
{"Compound": "O=C(Nc1cccnn1)N1CC(C/C=C/c2cncc(Oc3ccc(C(F)(F)F)cn3)n2)C1", "effect on": "cell-free assay", "method": "competition with immobilised ligand", "concentration": "1 µM", "remaining binding [%]": 87}
{"Compound": "O=C(c1ccc(Nc2ncc(Cl)c(-c3ccc(Cl)s3)n2)cc1)N1CCC(N2CCCC2)CC1", "effect on": "binding", "method": "competition with immobilised ligand", "concentration": "1 µM", "remaining binding [%]": 0}
{"Compound": "Cc1c[nH]c2nccc(Oc3c(F)cc(Nc4cc(Cl)nc(N)n4)cc3F)c12", "effect on": "cell-free assay", "method": "competition with immobilised ligand", "concentration": "0.1 µM", "remaining binding [%]": 96}
{"Compound": "C[C@@H]1CCN(c2nccc(-c3cnn4ncccc34)n2)C1", "effect on": "binding", "concentration": "1 µM", "remaining binding [%]": 93}
{"Compound": "CNC(=O)c1ccc(Nc2ncc(C(F)(F)F)c(NCc3nccnc3N(C)S(C)(=O)=O)n2)cc1", "effect on": "cell-free assay", "method": "competition with immobilised ligand", "concentration": "0.1 µM", "remaining binding [%]": 100}
{"Compound": "CN(CCCC(F)(F)F)c1nccc(-c2cnn3ncccc23)n1", "effect on": "binding", "concentration": "1 µM", "remaining binding [%]": 100}
{"Compound": "O=C(O)[C@@H]1[C@@H](Cn2nnc3ccccc3c2=O)CC[C@H]1C(=O)c1ccc(OCCC2CCOCC2)cc1", "effect on": "cell-free assay", "method": "competition with immobilised ligand", "concentration": "1 µM", "remaining binding [%]": 100}
{"Compound": "CC1CCCN1c1nccc(-c2cnn3ncccc23)n1 (stereo not shown)", "effect on": "binding", "concentration": "1 µM", "remaining binding [%]": 82}
{"Compound": "COc1ncc2cc3ccccc3nc2c1C#N", "effect on": "cell-free assay", "method": "competition with immobilised ligand", "concentration": "5 µM", "remaining binding [%]": 73}
